High-throughput results deposited in PubChem by several laboratories.
SENP6 block = SENP6 protease inhibition | Q9GZR1 | AID 2599 | Recombinant SENP6 catalytic domain, aminoluciferin luminescence | inhibition, % at 10 µM | 1.8% of 330,000 active;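 active = inhibition above about 50% at the single tested dose, limit read from the data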
SENP7 inh = blocks the human protease SENP7 | 1.5% of 330,000 active | AID 434973 | inhibition, % at 5 µM | recombinant SENP7, Z-RLRGG-aminoluciferin luminescence, 40 min;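 active = inhibition above about 50% at the single test dose, limit read from the data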
Target sequence (Q9BQF6 706-1050 limits assumed): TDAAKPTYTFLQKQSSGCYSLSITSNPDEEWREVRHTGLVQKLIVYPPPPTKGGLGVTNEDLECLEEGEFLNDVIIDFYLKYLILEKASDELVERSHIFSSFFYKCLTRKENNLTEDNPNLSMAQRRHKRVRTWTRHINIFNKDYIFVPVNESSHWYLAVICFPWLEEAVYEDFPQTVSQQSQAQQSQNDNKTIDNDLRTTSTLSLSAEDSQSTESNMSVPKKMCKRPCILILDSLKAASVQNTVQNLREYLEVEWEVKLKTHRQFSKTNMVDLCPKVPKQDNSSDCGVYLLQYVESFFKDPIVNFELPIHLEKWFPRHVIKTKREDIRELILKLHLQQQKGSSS
SENP1 inh = inhibitors of human SENP1 SUMO protease catalytic domain; Q9P0U3; recombinant SENP1 catalytic domain, CyPet-SUMO1-YPet FRET cleavage; inhibition, % at 10 µM; 0.21% of 360,000 active;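 active = inhibition at least 30% at 10 µM, raw YFP signal under a set limit, fluorescence ratio 0.5 to 1.5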
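Material: hSENP1 catalytic domain, recombinant; medium: Tris pH 8 with BME, BSA, NP40 and catalase; compound: single concentration of 10 µM compound, 0.5% DMSO final; technique: FRET read of cyan and yellow fluorescence; timing: 50 min enzyme reaction, room temperature, light-protected; reagent: SFCypet-SUMO1-SFYpet substrate at 25 nM; control set: no-enzyme low, enzyme-DMSO high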
HSP90 refold inh = inhibitors of HSP90 luciferase refolding in rabbit reticulocyte lysate. luciferase refolding luminescence, 3 h. inhibition, % at 5.6 µM. 0.91% of 290,000 active;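 active = inhibition above the screen-wide mean plus 3 SD, computed separately per campaign, cut at about 16% in these data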;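 note: inhibitors lower the luminescence because luciferase stays unfolded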
SENP8 block-1 = inhibitors of human SENP8 protease; Q96LD8; purified SENP8, Z-RLRGG-aminoluciferin cleavage, luminescence; inhibition, % at 10 µM; 1.2% of 330,000 active; in the data active = inhibition above about 50%
SENP8 block-2 = blocks human SENP8 cleavage of Nedd8 substrate; Q96LD8; recombinant SENP8, Nedd8 substrate fluorescence; inhibition, % at 20 µM; 0.64% of 360,000 active; AID 602440; in the data active = inhibition mostly above about 40%, no sharp cut-off; inactive = mostly below about 27%
SENP8 conf = human SENP8 inhibition, confirmed; shares compounds with SENP7 inh; Recombinant SENP8, Z-RLRGG-aminoluciferin luminescence, 60 min; inhibition, % at 12.5 µM; 40% of 6,200 active; AID 488912;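 active = mean inhibition across replicates above about 50%, limit read from the data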
SENP6 conf = human SENP6 inhibition, confirmed; shares compounds with SENP7 inh; recombinant SENP6, Z-RLRGG-aminoluciferin luminescence; inhibition, % at 12.5 µM; 58% of 6,200 active; AID 488915
SENP7 confirm = confirmation of human SENP7 protease inhibitors | recombinant SENP7, Z-RLRGG-aminoluciferin luminescence, 40 min | 69% of 6,200 active | shares compounds with SENP7 inh | AID 488917 | inhibition, % at 12.5 µM
Casp3 select = caspase-3 inhibition (SENP selectivity assay). inhibition, % at 12.5 µM. purified caspase-3, Z-DEVD-aminoluciferin luminescence, 60 min. shares compounds with SENP7 inh. 60% of 6,200 active;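 active = mean inhibition above about 50%, limit read from the data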
SENP luc ctr = counter-screen for SENP inhibitors: luminescence interference. shares compounds with SENP7 inh. Pre-incubated SENP8/Z-RLRGG-aminoluciferin, luciferase luminescence interference. inhibition, % at 12.5 µM. 39% of 6,200 active;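 active = mean inhibition above about 50% when retested at one dose, limit read from the data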
A number is an active result. Most compounds without a hit are left out; they make up all but 2.9% or so of the library.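 Rule for the calls, unless noted: active = mean inhibition above about 50% in the one-dose retest (limit read from the data); inactive = the rest.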

CCCCN1C(=O)/C(=C/C=C2\Oc3ccccc3N2CC)SC1=S was read as SENP1 inh inactive, HSP90 refold inh inactive and SENP8 block-2 inactive.
CCOC(=O)C(/C(N)=N/C(=O)Nc1ccccc1)=C(\C)O was read as SENP6 block 64, SENP7 inh inactive, SENP1 inh inactive, HSP90 refold inh inactive, SENP8 block-1 inactive, SENP8 block-2 inactive, SENP8 conf inactive, SENP6 conf 57, SENP7 confirm 88, Casp3 select 80 and SENP luc ctr inactive.
`Cc1ccc(C)c(OCCC(=O)NNC(=O)c2cc(C)oc2C)c1` gave SENP6 block inactive, SENP7 inh inactive, SENP1 inh inactive, SENP8 block-1 inactive and SENP8 block-2 inactive.
CC(=O)Oc1ccc(-c2csc(Nc3cccc(C)n3)n2)cc1 was read as SENP6 block 73, SENP7 inh 87, SENP1 inh inactive, HSP90 refold inh inactive, SENP8 block-1 87, SENP8 block-2 inactive, SENP8 conf inactive, SENP6 conf inactive, SENP7 confirm 55, Casp3 select 70 and SENP luc ctr inactive.
Screening CCOC(=O)c1c(C)nc2c3ccccc3ccn12 returned SENP6 block 74, SENP7 inh 78, SENP1 inh inactive, HSP90 refold inh inactive, SENP8 block-1 53, SENP8 block-2 inactive, SENP8 conf 63, SENP6 conf 60, SENP7 confirm 89, Casp3 select 74 and SENP luc ctr 65.
CCN(CC)C(=O)CSc1ncnc2c(-c3cccs3)nsc12 was read as SENP6 block 57, SENP7 inh inactive, SENP1 inh inactive, HSP90 refold inh inactive, SENP8 block-1 inactive, SENP8 block-2 inactive, SENP8 conf inactive, SENP6 conf inactive, SENP7 confirm inactive, Casp3 select inactive and SENP luc ctr inactive.
For Cc1ccc(S(=O)(=O)Nc2ccc(-c3cn4ccc(C)cc4n3)cc2)cc1 the results were SENP6 block inactive, SENP7 inh inactive, SENP1 inh inactive, HSP90 refold inh inactive, SENP8 block-1 inactive and SENP8 block-2 inactive.
Clc1ccc(-c2csc(-c3ccno3)n2)cc1 was read as SENP6 block inactive, SENP7 inh 58, SENP1 inh inactive, HSP90 refold inh inactive, SENP8 block-1 inactive, SENP8 block-2 inactive, SENP8 conf inactive, SENP6 conf inactive, SENP7 confirm inactive, Casp3 select inactive and SENP luc ctr inactive.
CCCCC1CCC(C(=O)Nc2ccccc2N2CCOCC2)CC1 (stereo not given) was read as SENP6 block inactive, SENP7 inh inactive, SENP1 inh inactive, SENP8 block-1 inactive and SENP8 block-2 inactive.
For CCOC(=O)c1cc(NC(=O)Nc2cc(C)ccn2)c(C)nc1C the results were SENP6 block inactive, SENP7 inh inactive, SENP1 inh inactive, HSP90 refold inh inactive, SENP8 block-1 inactive and SENP8 block-2 inactive.
Screening CC(C)(C)c1ccc(/C=C/C(=O)Nc2cccnc2)cc1 returned SENP6 block 85, SENP7 inh 83, SENP1 inh inactive, HSP90 refold inh inactive, SENP8 block-1 76, SENP8 block-2 inactive, SENP8 conf inactive, SENP6 conf 80, SENP7 confirm 95, Casp3 select 59 and SENP luc ctr 55.
Screening Nc1ccc(-c2nnc(-c3ccc(N)cc3)o2)cc1 returned SENP6 block inactive, SENP7 inh inactive, SENP1 inh inactive, HSP90 refold inh inactive, SENP8 block-1 inactive and SENP8 block-2 inactive.
